Hits are enriched below; roughly 2.9% of the tested compounds scored in any of these assays.
DENV2 CPE – inhibitors of DENV2 cytopathic effect, primary screen, cell-based, plate reader, single concentration; DENV2-infected cells, cytopathic effect rescue; CPE inhibition, % at 9.99 µM; hit rate 1.7% among 350,000; in the data active = CPE inhibition above about 20%, passing the limit was not always enough; inconclusive = no clear call, values can overlap the other calls; tested in BHK-21 cells;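 note: 0% = median of neutral control wells and 100% = median of positive control wells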
SIRT5 block – SIRT5 desuccinylase inhibitors, primary screen, biochemical, fluorescence imaging, single point, set 5. NAD-dependent protein deacylase sirtuin-5, mitochondrial (Homo sapiens), Q9NXA8. hit rate 1.1% among 330,000. inhibition, % at 15 µM. AID 652115, 2013. Purified SirT5, succinyl-peptide AMC, trypsin-coupled fluorescence; in the data active = inhibition above about 15%; inconclusive = no clear call, values can overlap the other calls
E-selectin induc – E-selectin induction in HUVECs, primary screen, imaging, HUVEC, immunofluorescence imaging, single point | normalized: neutral wells 0, TNF-alpha wells 100 | activation, % at 7.58 µM | hit rate 0.37% among 260,000 | AID 686992, 2013;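 active = mean E-selectin-positive cell signal at least 10% of the positive control, reached in at least 60% of replicates, without over 20% cell loss; inconclusive = no rule given, readout overlaps actives, possibly toxicity-flagged; inactive = the rest, including those meeting only one limit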
Target sequence (P16581 whole entry, looked up): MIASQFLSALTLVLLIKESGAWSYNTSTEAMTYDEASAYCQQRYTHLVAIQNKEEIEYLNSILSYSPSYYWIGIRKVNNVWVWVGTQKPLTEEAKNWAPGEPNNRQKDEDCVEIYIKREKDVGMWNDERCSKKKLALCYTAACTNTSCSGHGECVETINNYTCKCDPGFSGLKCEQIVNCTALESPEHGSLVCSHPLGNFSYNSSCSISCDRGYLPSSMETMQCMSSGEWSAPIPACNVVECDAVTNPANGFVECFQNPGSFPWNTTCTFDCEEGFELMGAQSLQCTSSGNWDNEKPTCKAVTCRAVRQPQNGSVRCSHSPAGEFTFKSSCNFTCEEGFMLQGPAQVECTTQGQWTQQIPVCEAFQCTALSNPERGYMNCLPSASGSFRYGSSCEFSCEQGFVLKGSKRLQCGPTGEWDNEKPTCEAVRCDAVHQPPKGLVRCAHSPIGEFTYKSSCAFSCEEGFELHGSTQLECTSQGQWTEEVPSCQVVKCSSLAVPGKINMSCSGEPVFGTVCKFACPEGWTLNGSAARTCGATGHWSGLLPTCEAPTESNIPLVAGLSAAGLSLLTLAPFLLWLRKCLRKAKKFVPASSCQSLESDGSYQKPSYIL
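Material: HUVEC primary endothelial cells; Amount: 3,000 cells per well; Dosing: single concentration; Medium: EGM-2 growth medium on 0.1% gelatin-coated wells; Read-out basis: percent E-selectin-positive cells; Signal: immunofluorescence imaging; Control set: TNF-alpha, DMSO.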
An asterisk follows results filed as active; ? = inconclusive; . = not tested or not shown; ! = a repeat was not active.

SMILES	DENV2 CPE	SIRT5 block	E-selectin induc
COC(=O)c1scc(C)c1NC(=O)C(Cl)c1ccccc1 (centres undefined)	16	-2	.
CCOC(=O)c1sc(NC(=O)C(CC)OC(=O)c2ccco2)nc1C (centres undefined)	-4	-1	.
O=C(CN1CCOCC1)NCC[C@@H]1CC[C@H](NS(=O)(=O)c2ccc(Cl)cc2)[C@@H](CO)O1	-6	-2	0
COc1ccccc1C#Cc1ccc([C@@H]2[C@@H](CO)N3CCCCN(C(=O)C4CCCC4)C[C@@H]23)cc1	5	10	.
COC(=O)CCc1cccc(CCC(=O)OC)c1	46*	-7	0
Cn1cnc(CCNC(=O)C[C@H]2CC[C@@H]3[C@H](COC[C@H](O)CN3C(=O)C3CCCC3)O2)c1	1	35*!	0
COc1ccc(NC(=O)c2cc(C3CCCCN3C(=O)c3cc(F)ccc3C)on2)c(C)c1 (centres undefined)	3	.	0
CCN(CC)c1ccc(/C=N/NC(=O)Cc2ccc(OC)c(OC)c2)cc1	-2	.	36*
Cc1ccc(C(=O)NCC(=O)N2CCC3(CC2)NCCc2[nH]cnc23)cc1C	4	-1	.
Cc1ccc(S(=O)(=O)N(C)C[C@@H]2OCCCC[C@H](C)Oc3ccc(NS(=O)(=O)c4c(C)noc4C)cc3C(=O)N([C@H](C)CO)C[C@H]2C)cc1	112*	4	.
CC(C)C1Nc2ccc(C(=O)O)cc2C2C=CCC21 (centres undefined)	-6	23*	0
Clc1ccc(CSc2nnc(-c3ccncc3)s2)cc1	-2	5	0
CN(CC(=O)NC1CC(C)(C)NC(C)(C)C1)S(=O)(=O)c1ccc(Br)cc1	12	-3	0
CCCCCCCCN1C(=O)[C@@H](CC(=O)NCc2ccc(C)o2)C[C@@]2(C(=O)OC)C1=C[C@H](C1CCCC1)O[C@@H]2C	-3	.	0
COc1ccccc1Nc1nc(N)nc(CN2CCN(c3ccccc3F)CC2)n1	.	.	-1
CCCNC(=O)C[C@H]1C[C@H]2c3cc(NS(=O)(=O)c4ccc(F)cc4)ccc3O[C@H]2[C@H](CO)O1	-3	1	-1
Clc1ccc(/C=N/Nc2nnc(Cl)c3ccccc23)cc1	.	0	.
Cc1ccc(C(=O)NCCCNC(=O)COc2ccc(Cl)c(C)c2)cn1	-6	-4	.
Cc1ccc(SCCN2CCC(NC(=O)OCc3ccccc3)CCC2=O)cc1 (centres undefined)	32*	.	.
S=C(NCc1ccncc1)Nc1ccc(Cl)c(Cl)c1	.	.	1
COc1ccc(NC(=O)N(C)C[C@@H]2Oc3ccc(NS(=O)(=O)c4ccc(Cl)cc4)cc3CC(=O)N([C@@H](C)CO)C[C@H]2C)cc1	-4	9	1
O=C(C[C@H]1CC[C@@H]2[C@H](COC[C@@H](O)CN2Cc2ccncc2)O1)NCc1ccncc1	-4	1	0
C[C@@H]1CN([C@@H](C)CO)C(=O)c2cc(NS(=O)(=O)c3ccc(F)cc3)ccc2O[C@@H]1CN(C)S(=O)(=O)c1cccs1	28*	3	-3
CN1CCCCN2[C@@H](CO)[C@@H](c3ccc(/C=C/c4ccccc4)cc3)[C@@H]2C1	-34	-4	0
CCOC(=O)C1CCCN(C(=O)COc2ccccc2F)C1 (centres undefined)	-6	-3	0
SMILES	DENV2 CPE	SIRT5 block	E-selectin induc
COc1cccc(CNC(=O)[C@@H]2CCCN2)c1	7	25*	0
CSCCC(NS(=O)(=O)c1cccs1)C(=O)NCc1ccc(C)cc1 (centres undefined)	-3	1	.
Cc1ccc(C)c(NC(=O)COc2cccc3c2CCN(Cc2ccccc2)C3=O)c1	.	3	0
O=C(C[C@@H]1CC[C@@H]2[C@H](COC[C@@H](O)CN2C(=O)c2cccnc2)O1)NCc1ccccc1	-10	-3	0
COc1ccc(CN(C)C[C@H]2Oc3c(NC(=O)Nc4ccc(OC)cc4)cccc3C(=O)N([C@H](C)CO)C[C@@H]2C)cc1	-4	0	0
COc1cccc(/C=N/n2c(=O)[nH]c3ccccc32)c1OC	.	.	0
O=S(=O)(c1ccc(F)cc1)c1nc(-c2ccco2)oc1Nc1ccccc1	1	112*	0
CCN(CC)CCn1c(SCC(=O)NCc2ccccc2)nc2c(sc3ccccc32)c1=O	10	1	4
Cc1ccc(S(=O)(=O)N(C)CC(=O)Oc2ccc(-c3nnco3)cc2)cc1	126*	-4	.
COc1ccc(C#Cc2ccc([C@@H]3[C@@H](CO)N4C(=O)CN(C(=O)c5ccc(F)cc5)C[C@H]34)cc2)cc1	-6	2	0
O=C(CCl)NNC(=O)c1c(O)c2ccccc2[nH]c1=O	-7	1	.
CN1CCN(C(=O)C2=C[C@H](C3CCCCC3)C[C@H](OCc3ccc(CO)cc3)O2)CC1	0	30*!	1
CCc1nc2ccc(C(=O)NCCOc3ccc(OC)cc3)cn2c1N(C)Cc1ccc(OC)cc1	14	.	0
O=C(CN1CCOCC1)N1CCCCN2[C@H](C1)[C@@H](c1ccc(C#Cc3ccccc3)cc1)[C@@H]2CO	-4	0	0
O=S(=O)(c1ccccc1)c1nc(-c2ccco2)oc1Nc1ccccc1	-6	-2	0
Cc1noc(C)c1NC(=O)Nc1cccc2c1O[C@H](CN(C)Cc1ccc(-c3ccccc3)cc1)[C@H](C)CN([C@@H](C)CO)C2=O	?	-2	0
C[C@@H]1CN([C@@H](C)CO)C(=O)c2cc(N(C)C)ccc2O[C@H]1CN(C)C(=O)Nc1ccc(F)cc1	35*	3	.
C[C@@H]1CCCCO[C@@H](CN(C)S(=O)(=O)c2ccc(Cl)cc2)[C@H](C)CN([C@@H](C)CO)C(=O)c2cc(NC(=O)Nc3ccc(C(F)(F)F)cc3)ccc2O1	35*	.	0
Cc1cc(F)ccc1C(O)c1ncc(-c2ccccc2C(F)(F)F)[nH]1 (centres undefined)	60*	11	0
COc1cc(C(=O)NCc2nnc(SCC(=O)N3CCOCC3)o2)cc(OC)c1OC	1	-1	.
C[C@H]1CN([C@@H](C)CO)C(=O)c2cc(NS(=O)(=O)c3ccc(F)cc3)ccc2O[C@@H]1CN(C)S(=O)(=O)c1ccc(F)cc1	54*	0	1
OC(COc1cccc2ccccc12)CN1CCN(c2ccc(Cl)cc2)CC1 (centres undefined)	7	-1	0
C[C@@H]1CN([C@H](C)CO)C(=O)c2c(c3ccccc3n2C)-c2ccccc2CO[C@H]1CN(C)Cc1cccc2c1OCCCO2	-9	23*	5

Bioassay records deposited in PubChem BioAssay by Broad Institute.
